The results in this text go back to ChEMBL document CHEMBL1126650, “Synthesis and structure-activity relationships of novel benzimidazole and imidazo[4,5-b]pyridine acid derivatives as thromboxane A2 receptor antagonists” (J Med Chem, 1993).

Test [1] deals with Cavia porcellus. Put plainly: In vivo inhibition of […]- epoxymethano-PGH2 (1 uM) induced platelet aggregation of guinea pig platelet-rich plasma (PRP) 1 hr after per os administration at 0.3 mg/kg po. Format: functional. In outline: (§1)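 Guinea pigs dosed orally. Platelet-rich plasma taken 1 h later and aggregation triggered with 11,9-epoxymethano-PGH2 (U-IPA) at 1 µM.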
The next test addresses T1, Thromboxane A2 receptor (Homo sapiens, UniProt P21731).
T1 sequence (P21731 whole entry): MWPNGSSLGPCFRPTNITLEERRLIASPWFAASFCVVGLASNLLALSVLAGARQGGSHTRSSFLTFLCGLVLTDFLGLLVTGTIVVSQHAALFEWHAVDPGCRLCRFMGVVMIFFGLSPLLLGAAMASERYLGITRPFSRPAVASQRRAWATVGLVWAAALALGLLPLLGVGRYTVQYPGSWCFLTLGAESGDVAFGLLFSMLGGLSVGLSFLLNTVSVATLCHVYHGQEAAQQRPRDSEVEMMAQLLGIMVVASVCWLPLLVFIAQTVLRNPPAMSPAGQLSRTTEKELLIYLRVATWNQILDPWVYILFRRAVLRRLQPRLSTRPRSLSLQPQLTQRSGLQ
Kind of test: Tested in vitro for inhibition constant against TXA2 / PGH-2 receptor using [125I]PTA-OH binding affinity to human platelets.

Test [2] has as its target T2, Thromboxane A2 receptor (Homo sapiens) (UniProt P21731).
T2 sequence (whole entry): T1 sequence (P21731 whole entry)
Put plainly: In vitro for percent inhibition against TXA2 / PGH-2 receptor using [125I]PTA-OH in human platelets at 10 e-5 M. In outline:
(§2)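 Washed human platelets from volunteer blood drawn into EDTA 5 mM and indomethacin 20 µM (final); PRP at 200 g, pellet at 2000 g. 5 × 10^7 platelets incubated 30 min at 37 °C with 0.1 nM [125I]PTA-OH in Tris/NaCl/dextrose/indomethacin buffer, pH 7.4. Screening at 10^-7 and 10^-5 M. Filtration, gamma counting. Nonspecific binding set by a tetrahydrocarbazole-acetic acid antagonist. Triplicate.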

Test [3] concerns Cavia porcellus. Put plainly: In vivo inhibition of […]- epoxymethano-PGH2 (1 uM) induced platelet aggregation of guinea pig platelet-rich plasma (PRP) 1 hr after per os administration at 1 mg/kg po. The test is classed as functional. Put shortly: as §1
The target of test [4] is T2, Thromboxane A2 receptor (Homo sapiens). Kind of test: Tested in vitro for percent inhibition against TXA2 / PGH-2 receptor using [125I]PTA-OH in human platelets at 10 e-7 M. In outline: as §2

As usually defined, the inhibition in vivo is the drop in the measured response relative to a control, in per cent. Lower therefore signals little suppression. In general, Ki refers to the equilibrium dissociation constant of an inhibitor or competing ligand from its target. One may read the inhibition as the percentage by which the read-out fell short of the control. Read a high inhibition as a response far below the control. In the test on Cavia porcellus [1], `CC(C)(CC(=O)O)Cc1nc2cc(Cl)cnc2n1Cc1ccc(Cl)cc1` [MIPITROBAN] yielded an inhibition in vivo at 0.3 mg/kg of 44%. At Thromboxane A2 receptor, this compound displayed a Ki of 21 nM. The results for the inhibition in test [2] and in test [4] were 100% and 97%, respectively. At 1 mg/kg the inhibition in vivo in the test on Cavia porcellus [3] was 81%.
